# Screening results as filed in PubChem BioAssay.
# PREPL inhibitor: inhibits the human prolyl oligopeptidase-like enzyme | recombinant PREPL, fluorescence polarization activity-based probe | inhibition, % at 5.96 µM | 320,000 compounds, 0.68% hits; in the data active = inhibition above about 43%;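 also: 0% = enzyme with DMSO and 100% = wells lacking enzyme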
# MEKK2 WT-MEK5: raises or lowers MEK5 binding to wildtype human MEKK2 PB1 domain. bead flow cytometry, Alexa488-MEK5 binding to MEKK2 WT; actives lie on both sides. binding response (% of control), % at 10 µM. 290,000 compounds, 1.1% hits. AID 1531; in the data active = binding response below about 67% or above about 130%
# Apaf1 inhib: human Apaf-1 inhibition | O14727 | reconstituted apoptosome caspase-3 activity, DEVD-Rh110 fluorescence | inhibition, % at 20 µM | 330,000 compounds, 0.71% hits | AID 489030; active = inhibition of at least 40% at 20 µM;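 also: plate controls were DMSO wells for no effect and DEVD-CHO caspase inhibitor wells for full effect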
#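 Assay system – apoptosome proteins · Medium – Hepes buffer, pH 7.5 · Also added – cytochrome c with DEVD-Rh110 · Timing – 30 min compound preincubation, 50 min activation, room temperature · Detection – Rh110 fluorescence, excitation 480 nm, emission 540 nm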
# UBC13 polyUb: human UBC13 polyubiquitination inhibition | P61088 | UBC13 polyubiquitin chain formation, TR-FRET | inhibition, % at 20 µM | 330,000 compounds, 0.47% hits; in the data active = inhibition above about 45%, passing the limit was not always enough
# MEKK3 PB1 HTS: MEKK3-MEK5 PB1 interaction, increase or decrease | AID 1529 | 290,000 compounds, 1.4% hits | bead-based flow cytometry, Alexa488-MEK5 binding to MEKK3; actives lie on both sides; 0 = blocked by unlabeled MEK5, 100 = vehicle | Q99759 | binding response (% of control), % at 10 µM;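 active = binding response more than 3 SD above or below the average of its plate-row segment, actives on both sides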;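 also: Alexa488 bead fluorescence after subtracting the streptavidin-only scavenger bead signal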
# Target sequence (Q99759 whole entry, looked up): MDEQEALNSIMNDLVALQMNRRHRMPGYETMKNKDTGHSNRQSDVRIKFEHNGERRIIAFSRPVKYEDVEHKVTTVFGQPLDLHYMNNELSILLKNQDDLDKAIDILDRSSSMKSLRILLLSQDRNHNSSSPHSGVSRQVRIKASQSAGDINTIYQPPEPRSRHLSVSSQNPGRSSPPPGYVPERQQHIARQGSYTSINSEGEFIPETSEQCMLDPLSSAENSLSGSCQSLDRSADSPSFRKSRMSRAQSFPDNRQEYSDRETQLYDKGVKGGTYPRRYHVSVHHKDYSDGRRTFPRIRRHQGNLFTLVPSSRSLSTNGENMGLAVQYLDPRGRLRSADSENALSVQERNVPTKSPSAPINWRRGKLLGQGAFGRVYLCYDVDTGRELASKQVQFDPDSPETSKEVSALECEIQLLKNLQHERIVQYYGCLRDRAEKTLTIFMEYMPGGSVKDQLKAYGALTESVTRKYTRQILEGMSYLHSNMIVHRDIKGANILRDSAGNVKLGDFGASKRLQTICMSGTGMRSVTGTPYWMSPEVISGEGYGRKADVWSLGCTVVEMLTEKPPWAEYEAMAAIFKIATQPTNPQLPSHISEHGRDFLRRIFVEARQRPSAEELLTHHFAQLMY
# MEKK2 mut-MEK5: signal of MEK5 binding to mutant human MEKK2 PB1 domain. bead flow cytometry, Alexa488-MEK5 binding to MEKK2 mutant. 290,000 compounds, 0.35% hits. AID 1530. percent response, % at 10 µM; in the data active = percent response above about 24%, passing the limit was not always enough
# MEKK2wt confirm: raises or lowers MEK5 binding to wildtype human MEKK2, retest; AID 1892; bead flow cytometry, Alexa488-MEK5 binding to MEKK2 WT; actives lie on both sides; shares compounds with MEKK3 PB1 HTS; binding response (% of control), % at 10 µM; 5,900 compounds, 2.4% hits; in the data active = binding response below about 16% or above about 210%; inactive = in between
# MEKK2mut-MEK5: signal of MEK5 binding to mutant human MEKK2, retest; shares compounds with MEKK3 PB1 HTS; bead flow cytometry, Alexa488-MEK5 binding to MEKK2 mutant; percent response, % at 10 µM; 5,900 compounds, 2% hits; AID 1893; in the data active = percent response mostly above about 71%, no sharp cut-off; inactive = mostly below about 38%;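 also: higher means compound restores mutant binding toward wildtype level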
# MEKK3 confirm: confirmation of inhibitors of MEK5 binding to human MEKK3; shares compounds with MEKK3 PB1 HTS; bead flow cytometry, Alexa488-MEK5 binding to MEKK3; active compounds read low; binding response (% of control), % at 10 µM; 5,900 compounds, 1.8% hits; AID 1894;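 active = binding response below 72% of control, or above a set upper limit, though filed actives all read lower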;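 also: 100% = DMSO only wells and 0% = binding blocked by excess unlabeled MEK5; lower values mean stronger disruption of MEK5 binding to MEKK3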
# An asterisk follows results filed as active; i = inactive; . = no result given; [ ] = remark or other dose. Only some compounds are listed: those with a hit (about 3.1% of all), similar ones and a draw of the others.
SMILES,PREPL inhibitor,MEKK2 WT-MEK5,Apaf1 inhib,UBC13 polyUb,MEKK3 PB1 HTS,MEKK2 mut-MEK5,MEKK2wt confirm,MEKK2mut-MEK5,MEKK3 confirm
O=C(CSc1nnc(-c2ccco2)o1)N1CCOCC1,-7,101,-21,-6,103,4,.,.,.
O=C(Nc1ccc(CSc2ccccc2)cc1)c1ccco1,-2,109,-11,6,106,9,.,.,.
CN1/C(=C\C=C2/SC(=S)NC2=O)C(C)(C)c2ccccc21,i,83,19,-428,99,-7,.,.,.
N#Cc1ccc2ccn(CC(=O)NCc3ccco3)c2c1,7,139*,-3,4,114,13,102,-4,99
CC1CCC2(CC1)NC(=O)N(NC(=O)c1cccc(N(C)C)c1)C2=O (centres undefined),9,.,2,-3,.,.,.,.,.
CC1CCCN(CCOc2ccc3ccccc3c2Br)C1 (centres undefined),4,157*,-11,14,102,37,131,17,102
CCOC(=O)C1=C(CS(=O)(=O)c2ccc(C)cc2)NC(=O)NC1c1ccc(O)c(OC)c1 (centres undefined),12,111,-5,-6,115,9,.,.,.
CCN1CCCC1CNC(=O)c1cc(N)ccc1OC (centres undefined),3,.,1,-2,.,.,.,.,.
COc1ccc(NC(=O)CSc2nnc(C)n2C2CC2)cc1S(=O)(=O)N1CCOCC1,14,.,13,-8,.,.,.,.,.
COc1ccccc1CCNCc1ccc(OC)c(OCc2ccccc2)c1,-33,126,-6,5,101,2,.,.,.
CC(=O)N1CCN(C(=O)CCC(=O)O)CC1,-3,7.0*[inhibitor],-14,-7,19*[inhibitor],-6,105,8,107
N/C(=N\N=C\c1ccco1)SC1CC(=O)N(c2ccc(C(=O)O)cc2)C1=O (centres undefined),1,123,12,-18,135*,5,110,0,100
CCN(CC)C(=O)CC(c1cc(OC)c(OC)c(OC)c1)c1c(OC)cc(OC)c2c(-c3ccccc3)cc(=O)oc12 (centres undefined),-14,160*,26,-5,133*,-2,96,-6,97
Cn1c(=O)c2c(SCC(=O)N3CCOCC3)nc(-c3ccccc3F)nc2n(C)c1=O,-2,101,4,9,102,3,.,.,.
O=C(CSc1nc2[nH]ncc2c(=O)[nH]1)NCCc1ccccc1,5,102,-10,6,101,2,.,.,.
Cc1ccc(C)c(-n2cc(CNCCCn3cccn3)c(-c3ccccc3)n2)c1,1,108,-1,7,99,1,.,.,.
COc1ccc(C(=O)N2N=C(c3ccccc3)CC2(O)C(F)(F)F)cc1 (centres undefined),.,96,.,.,102,2,.,.,.
O=C1CCCc2c1[nH]c1ccccc21,16,104,-5,-1,128*,6,107,4,102
Cc1ccc(-c2nn(-c3ccccc3)cc2CO)cc1,9,110,10,2,107,11,.,.,.
CCn1c(SCC(=O)NC2CCCC2)nnc1C(C)NC(=O)c1ccccc1Br (centres undefined),3,96,1,6,98,-2,.,.,.
COc1cccc(NC(=O)N2CCN(c3cccc(C)c3C)CC2)c1,13,0.0*[inhibitor],15,3,0.0*[inhibitor],-17,98,0,103
CCCn1c(SC(C(=O)Nc2cccc(OC)c2)c2ccccc2)nc2ccccc2c1=O (centres undefined),-3,110,12,3,142*,0,96,-5,97
Cn1c(=O)[nH]c(=O)c2[nH]c(N(Cc3ccccc3)Cc3ccccc3)nc21,9,121,20,10,122*,15,98,0,101
Cc1ccc(NC(=O)COC(=O)c2ccc(-n3nc(C)cc3C)cc2)c(F)c1,4,.,15,10,.,.,.,.,.
CSc1ccccc1NC(=O)CN1CC(C)OC(C)C1 (centres undefined),8,114,5,8,133*,3,110,2,98
SMILES,PREPL inhibitor,MEKK2 WT-MEK5,Apaf1 inhib,UBC13 polyUb,MEKK3 PB1 HTS,MEKK2 mut-MEK5,MEKK2wt confirm,MEKK2mut-MEK5,MEKK3 confirm
CCCCCCCCO,8,.,-3,6,.,.,.,.,.
COc1cccc(-c2nc(-c3ccccc3)nc(N3CCN(C)CC3)c2C#N)c1,-4,136,29,19,100,12,.,.,.
CCN(CC)S(=O)(=O)c1cc(C(=O)OCC(=O)Nc2c(F)cccc2F)ccc1F,7,93,9,4,95,-1,.,.,.
C/C(=N\OCC(=O)N/N=C/c1ccc(C)cc1O)c1cccs1,-7,120,31,-13,124*,7,109,7,108
O=C(CSc1nccn1-c1cccc(Cl)c1)NO,10,99,-1,4,100,0,.,.,.
COC(=O)C(C)Sc1nc2c(c(=O)n(C)c(=O)n2C)n1CCC(C)C (centres undefined),1,97,5,-12,99,-5,.,.,.
FC(F)(F)c1cccc(NC(=S)NC(c2ccccc2)c2ccccc2)c1,-2,169*,.,.,152*,10,176,42,106
CC1CN(c2nc3ccccc3nc2C(C#N)C(=O)NC2CCCCC2)CC(C)O1 (centres undefined),0,22*,18,-5,15*[inhibitor],-49,106,10,103
C=CCNC(=O)/C=C/c1c(F)cccc1Cl,16,109,11,-12,184*,1,100,-1,105
FC(F)(F)Oc1ccc(Nc2nc(N3CCOCC3)nc(N3CCOCC3)n2)cc1,-9,107,7,-2,103,1,.,.,.
Cc1cc(C(=O)O)cc(S(=O)(=O)NNC(=O)c2cccs2)c1C,3,100,7,6,100,12,.,.,.
O=C1S/C(=C/c2ccccc2)C(=O)N1CC(O)Cn1c2ccccc2c2ccccc21 (centres undefined),17,91,14,-9,75*[inhibitor],-1,89,-6,81
CC(=O)c1ccc(NS(=O)(=O)c2ccc3ccccc3c2)cc1,-23,95,-4,-2,73*[inhibitor],-1,106,2,99
Cc1cccc(NS(=O)(=O)c2cc(C(=O)N3CCCCCC3)ccc2C)c1,10,103,17,-3,100,9,.,.,.
